Assay results as given in the array DNA melting data of Ke et al. (doi:10.1101/2024.01.08.574731).

Tests used:
[1] = melting temperature; fluorescence melt of hairpins on a sequencing array, two-state fit, raised by 9.35 °C to match UV melts; conditions: sodium 0.088 M
How it was run: (§1)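 Bootstrapped two-state fits yielded melting temperature and folding enthalpy for library hairpins. Cy3 fluorescence, with annealed Cy3 and quencher oligos, was imaged on a sequenced MiSeq flow cell in 50 mM Na-HEPES pH 8.0, 25 mM NaCl in 2.5 °C steps up to 60 °C, and normalised to pre-quench Cy3 and to control constructs. Four replicates were combined by inverse variance, and fitted temperatures were raised by 9.35 °C to match UV melts.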

[2] = folding enthalpy; higher = less favourable; fluorescence melt of hairpins on a sequencing array, two-state fit; conditions: sodium 0.088 M
How it was run: as §1

Sequence	Tm [1] [°C]	folding enthalpy [2] [kcal/mol]
GGAACCGAAAGGTATTCC ((((((....)))..)))	33.8	-13.3
GGAACCGAAAGGTTCTCC ((((((....)))..)))	51.9	-10.8
GGAACCTCGAAAGAGTCC (((..(((....))))))	27	-11.3
GGAACGCGAAAGCGTCC (((.(((....))))))	53.8	-13.4
GGAACGGGAAACTGTTCC (((((.(....).)))))	53	-42.4
GGAACTCGAAAGAGATCC (((.(((....))).)))	49.5	-34.4
GGAACTCGAAAGAGTCC (((.(((....))))))	49.2	-19.5
GGAACTGCGAAAGCATCC (((..(((....))))))	24.6	-6.59
GGAACTGGAAACAGTTTC (.(((((....))))).)	46.2	-27.7
GGAAGAACGAAAGTTTCC (((..(((....))))))	33	-14.9
GGAAGACGAAAGTCATCC (((.(((....))).)))	48.7	-26
GGAAGAGAAATCTTCC ((((((....))))))	47.7	-24.1
GGAAGAGGAAACTCCTCC (((.(((....))).)))	28	-13.9
GGAAGAGGAAACTCTTTC (.(((((....))))).)	37.3	-27
GGAAGAGGAAACTTTTCC ((((.((....)).))))	32.8	-15.8
GGAAGCGAAAGCTGATCC ((((((....)))..)))	36.9	-12.4
GGAAGCGGAAACACTTCC (((((.(....).)))))	44.3	-32.9
GGAAGCGGAAACGCTCCC ((.((((....)))).))	52.4	-19.8
GGAAGGCGAAAGCCATCC (((.(((....))).)))	53.3	-21.1
GGAAGTACGAAAGTATCC (((..(((....))))))	23.4	-11.1
GGAAGTGAAAACTTCC ((((((....))))))	56.4	-37.3
GGAAGTGGAAACATTTCC ((((.((....)).))))	40.3	-27.9
GGAATAGGAAACTGTTCC ((((.((....)).))))	42.9	-33

Sequence	Tm [1] [°C]	folding enthalpy [2] [kcal/mol]
GGAATCGAAAGATATCC ((((((....))).)))	29.1	-13.4
GGAATCGAAAGATTCTCC ((((((....)))..)))	44.4	-13.5
GGAATCGGAAACAATTCC (((((.(....).)))))	32.6	-27.8
GGAATCGGAAACGATTCC (((((((....)))))))	66.1	-43.2
GGAATGAAAATTCC (((((....)))))	44.3	-22.3
GGAATGTCGAAAGACTCC (((..(((....))))))	32.6	-14.3
GGAATTCGAAAGAAATCC (((.(((....))).)))	39.5	-30.5
GGAATTCGAAAGAAGTCC (((.(((....))).)))	49.2	-37.5
GGACAAGAAATTGTCC ((((((....))))))	55.3	-37.4
GGACAAGGAAACTTGCCC ((.((((....)))).))	43	-20.3
GGACACCCGAAAGGGTCC (((..(((....))))))	40.9	-11.5
GGACACCGAAAGGTTTCC (((.(((....))).)))	48.2	-32.8
GGACACGAAAGTGCTCC ((((((....))).)))	50.1	-22.5
GGACACGAAAGTGTCTCC ((((((....)))..)))	53.8	-9.39
GGACACGAAAGTGTTTCC ((((((....)))..)))	38	-11.5
GGACAGCGAAAGCTTTCC (((.(((....))).)))	48.3	-29.6
GGACAGGGAAACCTATCC (((.(((....))).)))	32.6	-19.3
GGACATCGAAAGATATCC (((.(((....))).)))	38	-29.8
GGACATGGAAACACGTCC ((((.((....)).))))	42.7	-30
GGACATGGAAACATGTCC (((((((....)))))))	64.7	-44.6
GGACATGGAAACGTGTCC (((((.(....).)))))	52.6	-45.1
GGACCACGAAAGTGTCC (((.(((....))))))	56.1	-22
